RGS4 pot – potentiators or activators of RGS4 | HEK293 M3R/inducible RGS4, carbachol calcium flux Fluo4; active compounds read low | 310,000 compounds, 0.92% hits | B-score at 10 µM;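 active = B-score of the integrated calcium signal more than 4 SD below the library mean, with starting fluorescence not abnormally high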;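 also: negative B-score means reduced calcium response which marks RGS4 activation or potentiation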
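Material: M3R-expressing HEK293 line, RGS4 induced by doxycycline | Schedule: Overnight RGS4 induction, 30 min dye load 37 °C, 20 min compound RT | Measured by: Fluo4 fluorescence kinetic imaging of calcium | Read-out: Integrated calcium ratio converted to B score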
MrgX1 PAM – human MrgX1 positive allosteric modulation, primary screen; AID 588675; B-score at 10 µM; 310,000 compounds, 0.63% hits; MrgX1-HEK293, Fluo-4 calcium flux, FDSS; active compounds read high; Q96LB2;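 active = plate-corrected calcium response at least 3 library SD above typical, normal starting fluorescence, not activating the receptor alone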;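 also: compound read alongside a low EC10 to EC30 dose of BAM8-22 agonist; peak minus trough fluorescence over baseline measured at the second addition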
Target sequence (Q96LB2 whole entry, looked up): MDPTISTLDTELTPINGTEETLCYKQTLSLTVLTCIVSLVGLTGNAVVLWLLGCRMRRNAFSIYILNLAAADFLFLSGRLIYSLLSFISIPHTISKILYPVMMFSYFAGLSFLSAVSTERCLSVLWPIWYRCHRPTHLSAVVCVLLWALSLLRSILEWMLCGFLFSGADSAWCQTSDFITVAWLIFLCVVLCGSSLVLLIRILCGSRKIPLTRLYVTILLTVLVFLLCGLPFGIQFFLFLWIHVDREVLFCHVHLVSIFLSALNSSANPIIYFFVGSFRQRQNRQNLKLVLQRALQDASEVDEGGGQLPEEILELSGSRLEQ
RGS4 inh – inhibitors of human RGS4 | P49798 | 310,000 compounds, 0.45% hits | B-score at 10 µM | HEK293 M3R/RGS4 inducible, Fluo-4 calcium flux; active compounds read high; triggered by carbachol at its EC20;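 active = B-score, a plate-corrected calcium signal, over three deviations above library mean, with baseline fluorescence within five deviations of library mean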;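 also: RGS4 expression induced by doxycycline in cells with stable M3 receptor; B-score is computed from the integrated fluorescence ratio over baseline after carbachol; higher B-score means a larger calcium signal and so more RGS4 inhibition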
Target sequence (P49798 whole entry, looked up): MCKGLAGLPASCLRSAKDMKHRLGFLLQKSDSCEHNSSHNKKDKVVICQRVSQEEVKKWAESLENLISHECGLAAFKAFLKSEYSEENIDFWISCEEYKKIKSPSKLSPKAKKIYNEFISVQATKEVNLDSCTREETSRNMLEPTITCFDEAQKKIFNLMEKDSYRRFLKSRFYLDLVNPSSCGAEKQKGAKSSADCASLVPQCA
MrgX1 ag – activates human MrgX1 receptor signaling; Q96LB2; MrgX1-HEK293 cells, Fluo-4 calcium fluorescence, agonist mode; active compounds read high; B-score at 10 µM; 310,000 compounds, 0.44% hits;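 active = calcium response B-score plate-corrected fluorescence ratio at least 3 library SD, with starting fluorescence B-score inside 5 SD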
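Test system: HEK293 cells stably expressing human MrgX1 receptor; amount: 15,000 cells per well; doses: compound delivered in addition one of three; times: overnight plating before 1 h dye loading; detection: Fluo-4 NW calcium-flux fluorescence, kinetic read; read-out basis: B-scored fluorescence response ratio; controls: positive and negative controls per plate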
MrgX1 antagonist – human MrgX1 receptor antagonism, primary screen; Q96LB2; MRGX1-HEK293 calcium flux, Fluo-4, BAM8-22 antagonism; active compounds read low; B-score at 10 µM; 310,000 compounds, 1.3% hits;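 active = calcium-response B-score plate-corrected more than 3 library SD below zero, starting fluorescence within 5 deviations, no agonist response on first addition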;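 also: peak minus trough fluorescence over baseline after final BAM8-22 challenge near maximal dose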
RGS4 block valid – validation of RGS4 inhibitors; AID 492999; shares compounds with RGS4 inh; HEK293 M3R/RGS4, carbachol calcium Fluo-4 fluorescence; carbachol added at its EC20; 0 = buffer wells, 100 = carbachol control; calcium response, % at 10 µM; 1,700 compounds, 65% hits;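 active = duplicate-averaged calcium response above the buffer-only control mean plus 5 SD of those controls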;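 also: integrated fluorescence ratio F max minus min over baseline F0; higher response in RGS4-induced cells means RGS4 inhibition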
RGS4 uninduced – non-induced cell nonspecific activity of RGS4 inhibitors. shares compounds with RGS4 inh. HEK293 M3R non-induced, carbachol calcium Fluo-4; submaximal (EC20) carbachol stimulus; buffer wells 0%, carbachol control wells 100%. activity (percent), % at 10 µM. 1,900 compounds, 20% hits; call rule not given here;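 also: RGS4 induction absent so cells express M3R without RGS4; higher means more calcium signal and flags a non-specific hit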
RGS4 inh ctr2 – second counter-screen for RGS4 inhibitors: non-induced cells without carbachol. 1,900 compounds, 22% hits. shares compounds with RGS4 inh. AID 493001. HEK293 M3R/RGS4 non-induced, Fluo-4 calcium, no carbachol; normalised: buffer wells 0%, carbachol wells 100%. calcium response (agonist-mode artifact), % at 10 µM;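 active = duplicate-averaged calcium rise in uninduced cells above buffer wells' mean plus 5 SD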
Large screens that a line does not name were inactive (follow-up assays come after a bar, where shown). The list is not random: actives were taken first. Their share in the collection is about 3.5%.

CNS(=O)(=O)c1cccc(C(=O)OCC(=O)N2CCCC2)c1	none
O=C(CNc1ccc2ccccc2c1)N/N=C/c1cc2ccccc2nc1Cl	none | RGS4 uninduced inactive | RGS4 inh ctr2 inactive
COc1cc(/C=C/C(=O)c2c(O)ccc3c(C)cc(=O)oc23)ccc1O	MrgX1 PAM 6.7 | RGS4 uninduced inactive | RGS4 inh ctr2 inactive
COc1cccc(/C=C/C(=O)OCC(=O)NC(=O)NC2CCCCC2)c1	none
Cc1nc2sccn2c(=O)c1S(=O)(=O)NCC(C)c1ccccc1 (stereo not drawn)	none
O=[N+]([O-])/C=C\c1ccc(N2CCOCC2)cc1	RGS4 inh 35, MrgX1 ag 41 | RGS4 block valid 88% | RGS4 uninduced 94% | RGS4 inh ctr2 35%
CC1CC(CC(C)C(=O)Nc2nncs2)C(=O)O1 (stereo not drawn)	none
Cc1cc2cc(C)c(NCCNC(=O)c3ccccc3)nc2cc1C	none | RGS4 block valid inactive | RGS4 uninduced inactive | RGS4 inh ctr2 inactive
O=C(CN1CCC(C(=O)c2ccc(F)cc2)CC1)Nc1ccccc1Cl	none
CC1=NNC(=O)/C1=C\c1cn(-c2ccccc2)nc1-c1ccc(F)cc1	none (no result: MrgX1 PAM, MrgX1 ag, MrgX1 antagonist)
CC(C)N(CCCNC(=O)Cn1c(=O)c2cccn2c2ccccc21)Cc1ccccc1	none | RGS4 block valid inactive | RGS4 uninduced inactive | RGS4 inh ctr2 inactive
O=C(O)CCc1ccc(-c2ccc(Br)cc2)o1	none | RGS4 uninduced inactive | RGS4 inh ctr2 inactive
C=C1C(=O)O[C@@H]2[C@H]1[C@@H](OC(=O)/C(C)=C/C)C/C(C)=C\C(=O)/C=C(\C)[C@@H]2O	none | RGS4 uninduced inactive | RGS4 inh ctr2 inactive
Cc1ccc(-c2nn(-c3ccccc3)c3[nH]c(=O)c(CNCc4ccccc4)cc23)cc1	RGS4 inh 7 | RGS4 block valid 19% | RGS4 uninduced inactive | RGS4 inh ctr2 18%
O=C(Nc1nc(-c2ccc(Oc3ccccc3)cc2)cs1)C1=COCCO1	RGS4 inh 21 | RGS4 block valid 32% | RGS4 uninduced 42% | RGS4 inh ctr2 inactive
O=C(N/N=C/c1c[nH]c2ccccc12)c1[nH]c2ccc(Br)cc2c1-c1ccccc1	RGS4 inh 7 (no result: MrgX1 PAM, MrgX1 ag, MrgX1 antagonist) | RGS4 block valid 18% | RGS4 uninduced 28% | RGS4 inh ctr2 inactive
Clc1cccc(COn2c(-c3ccc(Cl)cc3Cl)nc3ncccc32)c1	none
Nc1c(S(=O)(=O)c2cccs2)c2nc3ccccc3nc2n1Cc1ccc2c(c1)OCO2	RGS4 inh 6.9 | RGS4 block valid 9.5% | RGS4 uninduced inactive | RGS4 inh ctr2 inactive
COc1ccc(C(CNC(=O)c2ccc(-c3ccccc3Cl)o2)N2CCOCC2)cc1 (stereo not drawn)	none
N#C/C(=C\c1ccc(Cl)c([N+](=O)[O-])c1)c1ccccn1	RGS4 inh 9 | RGS4 block valid 16% | RGS4 uninduced inactive | RGS4 inh ctr2 inactive
COC(CNC(=O)c1coc2nc3ccccc3nc12)OC	none
CCN(C#N)c1nc(NC(C)C)nc(NC(C)C)n1	none | RGS4 block valid inactive | RGS4 uninduced inactive | RGS4 inh ctr2 inactive
COc1cc(/C=C2/C(=O)NN(c3ccc(Cl)cc3)C2=O)ccc1OC(=O)c1ccco1	none | RGS4 uninduced inactive | RGS4 inh ctr2 8.5%
Nc1ncnc2c1ncn2C1OC(CO)C(O)C1N (stereo not drawn)	none | RGS4 uninduced inactive | RGS4 inh ctr2 inactive
CCCC(NC(=O)COc1cc2c(c3oc(=O)cc(C)c13)CCC(C)(C)O2)C(=O)O (stereo not drawn)	none | RGS4 block valid inactive | RGS4 uninduced inactive | RGS4 inh ctr2 inactive
CCN(CC)c1ccc(/C=N\N2CCN(Cc3ccc(C)cc3)CC2)cc1	none | RGS4 block valid inactive | RGS4 uninduced inactive | RGS4 inh ctr2 inactive
Cc1cc(S(=O)(=O)Nc2ccc3cn[nH]c3c2)c(C)cc1Cl	RGS4 inh 15 | RGS4 block valid 30% | RGS4 uninduced inactive | RGS4 inh ctr2 inactive
COc1cccc(CN2CCN(Cc3ccon3)CC2CCO)c1 (stereo not drawn)	none
Cc1ccc(S(=O)(=O)c2nnn3c2nc(NCCCN2CCCC2=O)c2ccccc23)cc1C	none
Oc1c(Br)cc(Br)cc1C=NCc1ccccc1	none
O=C(CCN1CCOCC1)c1ccc(Br)cc1	RGS4 inh 8.4 | RGS4 block valid 29% | RGS4 uninduced inactive | RGS4 inh ctr2 16%
COc1cc(NC(=O)c2cccs2)c(C(=O)OCC(=O)NC(=O)NCc2ccccc2)cc1OC	none
O=C(NCc1ccccc1)c1nc2c(nnn2Cc2cccc(Cl)c2)c(=O)[nH]1	RGS4 inh 4.9 | RGS4 block valid 22% | RGS4 uninduced inactive | RGS4 inh ctr2 inactive
NC1=NC2(CCC(c3ccccc3)CC2)n2c(nc3ccccc32)N1 (stereo not drawn)	RGS4 inh 5.2 | RGS4 block valid 58% | RGS4 uninduced inactive | RGS4 inh ctr2 inactive
O=C(c1ccc(COCC(F)(F)F)o1)N1CCCCCC1	none | RGS4 uninduced 38% | RGS4 inh ctr2 inactive
CCOc1cc(CNCc2cccs2)ccc1OCC(=O)NC(C)(C)C	none
O=C(CS(=O)CC(=O)N(CC(=O)NC1CCCC1)c1ccccc1F)Nc1ccc(F)cc1 (stereo not drawn)	none
CCCN1C(=O)/C(=C/c2nc3ccccc3c(=O)[nH]2)c2cc(C)ccc21	RGS4 inh 9.5 | RGS4 block valid 26% | RGS4 uninduced 58% | RGS4 inh ctr2 inactive
Cc1nc(C)c(-c2csc(Nc3cccc(O)c3)n2)s1	none
O=C(CSC1=N/C(=C/c2ccc(Cl)c(Cl)c2)C(=O)N1c1ccccc1F)NC1CC1	none
CCOC(=O)c1c(-c2ccc(C)o2)csc1NC(=O)CSc1nncs1	RGS4 inh 12.6 | RGS4 block valid 11.0% | RGS4 uninduced inactive | RGS4 inh ctr2 inactive
Fc1cccc(-c2cc3nc4c(c(N5CCOCC5)n3n2)CCCC4)c1	none
